# Experimental data pooled from the literature.
# Protocols differ between the studies behind these lines.
# NPY1R: Neuropeptide Y receptor type 1 (NPY1R, Homo sapiens, UniProt P25929)
# ADORA3: Adenosine receptor A3 (ADORA3, Homo sapiens, UniProt P0DMS8)
# Blk: Tyrosine-protein kinase Blk (Blk, Mus musculus, UniProt P16277)
# PARP16: Protein mono-ADP-ribosyltransferase PARP16 (PARP16, Homo sapiens, UniProt Q8N5Y8)
# BRAF V600E: Serine/threonine-protein kinase B-raf (BRAF, Homo sapiens, UniProt P15056, V600E)
# DRD2: D(2) dopamine receptor (DRD2, Homo sapiens, UniProt P14416)
Compound,target,assay,setting,inhibition
O=C(c1ccc(Cl)cc1)N(Cc1ccccc1)C1CCCCC1,NPY1R,cell-free assay,10 µM,-13.6%
Cn1cnc(Br)c1C1=CN(c2ncnc3[nH]cnc23)CCS1,"Serine/threonine-protein kinase Nek5 (NEK5, Homo sapiens, UniProt Q6P3R8)","enzyme activity, inhibitor, radiometric",50 nM,18.7%
CCN(CC)c1ccc(C2Nc3ccc(C(=O)c4ccccc4)cc3NC3=C2C(=O)CC(C)(C)C3)cc1 (stereo not shown),"5-hydroxytryptamine receptor 1E (HTR1E, Homo sapiens, UniProt P28566)","ligand displacement, radioligand",10 µM,5%
C=CN1CCCn2c1nc1c2c(=O)n(C)c(=O)n1C,ADORA3,"ligand displacement, radioligand","10 µM, cell membranes",11%
CC(=O)N[C@H]1CSSC[C@@H](C(=O)N[C@H](Cc2c[nH]c3ccccc23)C(N)=O)NC(=O)[C@@H](Cc2ccccc2)NC(=O)[C@H](CCCNC(=N)N)NC1=O,"Melanocortin receptor 3 (MC3R, Homo sapiens, UniProt P41968)","ligand displacement, radioligand","10 µM, 40 min",35%
CCN(CC)CCNC(=O)c1c(C)[nH]c(/C=C2\C(=O)Nc3ccc(F)cc32)c1C,Blk,"enzyme activity, inhibitor",10 µM,83%
Oc1cccc(Nc2nc(-c3ccc(F)cc3F)cs2)c1,NPY1R,cell-free assay,10 µM,-16.2%
CCCCN1CCCn2c1nc1c2c(=O)n(C)c(=O)n1C,ADORA3,"ligand displacement, radioligand","10 µM, cell membranes",12%
C[C@@]1(c2cccc(Nc3ccc(C4CC4)nc3)c2Cl)CC(=O)N(C2CCOCC2)C(=N)N1,"Beta-secretase 1 (BACE1, Homo sapiens, UniProt P56817)","enzyme activity, inhibitor, FRET",10 µM,52%
O=C(c1ccc(F)cc1)N(Cc1ccccc1)C1CCCCC1,ADORA3,cell-free assay,10 µM,4%
CC(=O)c1nn(CC(=O)N2C[C@H](F)C[C@H]2C(=O)Nc2cccc(Br)n2)c2ccc(-c3cnc(C)nc3)cc12,"Neutrophil elastase (ELANE, Homo sapiens, UniProt P08246)","enzyme activity, inhibitor",10 µM,0.7%
Nc1ccc2c(c1)CCCn1nnnc1-2,PARP16,"enzyme activity, inhibitor",10 µM,53%
O=C(CSc1nc2nccnc2c(=O)n1CCc1ccccc1)Nc1nccs1,"Phosphatidylinositol 4-kinase type 2-alpha (PI4K2A, Homo sapiens, UniProt Q9BTU6)","enzyme activity, inhibitor",10 µM,9%
CN(C)C1CCN(CC#Cc2nn(C3CCCC3)c3nc(NCc4ccccc4)ncc23)C1 (stereo not shown),"Ephrin type-B receptor 2 (EPHB2, Homo sapiens, UniProt P29323)","enzyme activity, inhibitor, FRET",10 µM,31%
O=C1NCCCc2ccc(F)cc21,PARP16,"enzyme activity, inhibitor",10 µM,74%
Cc1ccc(C(CS(=O)(=O)c2ccccc2)=NNc2nc(C)c(N=Nc3ccccc3)s2)cc1,BRAF V600E,"enzyme activity, inhibitor, ATP luminescence",10 µM,85%
O=C1N=C(N2CCCCN2)S/C1=C\c1ccc(F)cc1O,ADORA3,"ligand displacement, radioligand",10 µM,27%
CN(C(=O)N(C)C1C2CC3CC(C2)CC1C3)c1ccc(F)c(F)c1F (stereo not shown),"ephB (Mycobacterium tuberculosis, UniProt I6YC03)","enzyme activity, inhibitor",10 nM,< 1%
CCCCCC(C)N1CCCn2c1nc1c2c(=O)n(C)c(=O)n1C (stereo not shown),ADORA3,"ligand displacement, radioligand","10 µM, cell membranes",32%
Cc1ccc(C(CS(=O)(=O)c2ccccc2)=NNC(N)=S)cc1,BRAF V600E,"enzyme activity, inhibitor, ATP luminescence",0.1 µM,46%
CNCc1ccc(-c2cc(-c3nc(-c4ccc(S(=O)(=O)C(C)C)cc4)cnc3N)on2)cc1,Blk,"enzyme activity, inhibitor",2 µM,36%
CC(=O)Nc1ccc(N2C(=O)CC(NCCc3ccccc3)C2=O)cc1 (stereo not shown),DRD2,"enzyme activity, inhibitor",10 µM,37.8%
O=C(Nc1ccc(S(=O)(=O)N2CCC(Cl)CC2)cc1)c1ccc([N+](=O)[O-])o1,NPY1R,"ligand displacement, radioligand",10 µM,7%
Cc1ccc(C(C)C)c(OCC(O)CN2CCN(c3ccccc3F)CC2)c1 (stereo not shown),DRD2,"enzyme activity, inhibitor",10 µM,32.3%
Cc1ccc(C(CS(=O)(=O)c2ccccc2)=NNC2=NC(=O)C(=NNc3ccccc3)S2)cc1,BRAF V600E,"enzyme activity, inhibitor, ATP luminescence",10 µM,89%
CC(C)CN1CCCn2c1nc1c2c(=O)n(C)c(=O)n1C,ADORA3,"ligand displacement, radioligand","10 µM, cell membranes",18%
O=C(c1cccc(Cl)c1)N1CCN(CCNc2cc(=O)oc3ccccc23)CC1,DRD2,"enzyme activity, inhibitor",10 µM,-1.9%
COc1cc(NC(C)=O)c(Cl)cc1C(=O)Nc1nccs1,NPY1R,cell-free assay,10 µM,6%
COc1ccc(-c2ccc(CNCC(O)c3ccccc3)o2)cc1Cl (stereo not shown),DRD2,"enzyme activity, inhibitor",10 µM,46%
Cc1ccc(C(CS(=O)(=O)c2ccccc2)=NNC2=NC(=O)C(=NNc3ccc([N+](=O)[O-])cc3)S2)cc1,BRAF V600E,"enzyme activity, inhibitor, ATP luminescence",10 µM,89%
COc1ccccc1N1CCN(CC(O)Cn2cnc3c2c(=O)n(C)c(=O)n3C)CC1 (stereo not shown),DRD2,"enzyme activity, inhibitor",10 µM,2.6%
CCCCCN1CCCn2c1nc1c2c(=O)n(C)c(=O)n1C,ADORA3,"ligand displacement, radioligand","10 µM, cell membranes",21%
CC(C)(C)c1nc(-c2cccc(NS(=O)(=O)c3c(F)cccc3F)c2F)c(-c2ccnc(N)n2)s1,BRAF V600E,"enzyme activity, inhibitor, ATP luminescence",10 µM,95%
O=C1C2CCCN2C(=O)N1CCCCN1CCN(c2cccc(C(F)(F)F)c2)CC1 (stereo not shown),DRD2,"enzyme activity, inhibitor",10 µM,10%
C#CCN1CCCn2c1nc1c2c(=O)n(C)c(=O)n1C,ADORA3,"ligand displacement, radioligand","10 µM, cell membranes",11%
O=C1CC(N2CCN(Cc3ccccc3)CC2)C(=O)N1c1ccc2c(c1)OCCO2 (stereo not shown),DRD2,"enzyme activity, inhibitor",10 µM,34.1%
Cc1ccc(C(CS(=O)(=O)c2ccccc2)=NN=C2N=C(c3ccc(Br)cc3)CS2)cc1,BRAF V600E,"enzyme activity, inhibitor, ATP luminescence",0.1 µM,61%
Cc1ccc(Nc2nccc(N(C)c3ccc4c(C)n(C)nc4c3)n2)cc1S(N)(=O)=O,"Dual specificity mitogen-activated protein kinase kinase 4 (Map2k4, Mus musculus, UniProt P47809)","enzyme activity, inhibitor",10 µM,63%
NC(=S)NN=C(CS(=O)(=O)c1ccccc1)c1ccc(F)cc1,BRAF V600E,"enzyme activity, inhibitor, ATP luminescence",10 µM,92%
CC(O)c1ccc(-c2ccc(CNCCc3c[nH]c4ccccc34)o2)cc1 (stereo not shown),DRD2,"enzyme activity, inhibitor",10 µM,36.8%
CNC(=O)c1cc(Oc2ccc(NC(=O)Nc3ccc(Cl)c(C(F)(F)F)c3)cc2)ccn1,Blk,"enzyme activity, inhibitor",10 µM,51%
Cc1ccc(C(CS(=O)(=O)c2ccccc2)=NNC2=NC(=O)C(=NNc3ccc(Cl)cc3)S2)cc1,BRAF V600E,"enzyme activity, inhibitor, ATP luminescence",10 nM,27%
CCCCCCN1CCCn2c1nc1c2c(=O)n(C)c(=O)n1C,ADORA3,"ligand displacement, radioligand","10 µM, cell membranes",39%
Nc1ncnc2[nH]cnc12,ADORA3,"ligand displacement, radioligand","30 µM, cell membranes",13%
CCCN1CCCn2c1nc1c2c(=O)n(C)c(=O)n1C,ADORA3,"ligand displacement, radioligand","10 µM, cell membranes",10%
COc1cc2c(cc1OC)-c1nnnn1CCC2,PARP16,"enzyme activity, inhibitor",10 µM,83%
